From ChEMBL document CHEMBL1136055, “3-Heteroaryl-2-pyridones: benzodiazepine site ligands with functional delectivity for alpha 2/alpha 3-subtypes of human GABA(A) receptor-ion channels” (J Med Chem, 2002)

What was measured:
[1] = target: GABA-A receptor; alpha-1/beta-3/gamma-2 (Homo sapiens) (UniProt P14867+P18507+P28472); assay: Modulatory effect on coapplication with GABA at human Gamma-aminobutyric acid A receptor alpha-1-beta-3-gamma-2 in Xenopus oocyte.
Procedure, shortened: (§1)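 Two-electrode voltage clamp of Xenopus oocytes transiently expressing human α1, α2 or α3 β3γ2S receptors. Test compound is co-applied with GABA at its EC20 (GABA range 4-30 µM). Result is the % change in GABA current, mean (SEM), n = 3-7, at the stated test compound concentration (µM).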

[2] = target: T1, GABA-A receptor; alpha-2/beta-3/gamma-2 (Homo sapiens, UniProt P18507+P28472+P47869); assay: Displacement of [3H]Ro-151788 from human Gamma-aminobutyric acid A receptor alpha-2-beta-3-gamma-2 stably expressed in L(tk-) cells; assay type: cell-based
T1 sequence (P18507 whole entry): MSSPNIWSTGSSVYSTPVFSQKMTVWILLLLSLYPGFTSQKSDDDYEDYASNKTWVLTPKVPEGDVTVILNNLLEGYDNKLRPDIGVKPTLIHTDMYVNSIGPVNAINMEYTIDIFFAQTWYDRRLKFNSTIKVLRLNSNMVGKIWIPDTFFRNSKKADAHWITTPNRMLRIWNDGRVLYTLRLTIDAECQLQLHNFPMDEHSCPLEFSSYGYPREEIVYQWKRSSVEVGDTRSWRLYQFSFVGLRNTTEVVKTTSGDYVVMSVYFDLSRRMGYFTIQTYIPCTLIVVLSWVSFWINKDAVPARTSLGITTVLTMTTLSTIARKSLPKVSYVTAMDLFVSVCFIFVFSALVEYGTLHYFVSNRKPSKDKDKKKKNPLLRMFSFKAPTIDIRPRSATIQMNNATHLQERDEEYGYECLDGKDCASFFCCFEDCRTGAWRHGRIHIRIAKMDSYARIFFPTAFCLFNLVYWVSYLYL
T1 sequence (P28472 whole entry): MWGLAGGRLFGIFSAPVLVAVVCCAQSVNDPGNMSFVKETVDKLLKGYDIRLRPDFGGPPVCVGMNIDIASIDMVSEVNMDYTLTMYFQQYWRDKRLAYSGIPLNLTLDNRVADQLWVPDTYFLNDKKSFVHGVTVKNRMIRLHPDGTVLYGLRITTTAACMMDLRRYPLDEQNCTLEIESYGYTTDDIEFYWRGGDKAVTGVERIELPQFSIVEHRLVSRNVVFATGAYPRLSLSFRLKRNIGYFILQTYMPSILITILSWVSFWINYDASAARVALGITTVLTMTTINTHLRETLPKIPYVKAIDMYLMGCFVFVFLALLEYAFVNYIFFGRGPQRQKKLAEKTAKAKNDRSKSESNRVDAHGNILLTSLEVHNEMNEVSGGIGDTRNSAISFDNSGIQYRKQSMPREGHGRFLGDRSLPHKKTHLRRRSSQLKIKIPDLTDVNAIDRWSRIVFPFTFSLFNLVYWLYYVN
T1 sequence (P47869 whole entry): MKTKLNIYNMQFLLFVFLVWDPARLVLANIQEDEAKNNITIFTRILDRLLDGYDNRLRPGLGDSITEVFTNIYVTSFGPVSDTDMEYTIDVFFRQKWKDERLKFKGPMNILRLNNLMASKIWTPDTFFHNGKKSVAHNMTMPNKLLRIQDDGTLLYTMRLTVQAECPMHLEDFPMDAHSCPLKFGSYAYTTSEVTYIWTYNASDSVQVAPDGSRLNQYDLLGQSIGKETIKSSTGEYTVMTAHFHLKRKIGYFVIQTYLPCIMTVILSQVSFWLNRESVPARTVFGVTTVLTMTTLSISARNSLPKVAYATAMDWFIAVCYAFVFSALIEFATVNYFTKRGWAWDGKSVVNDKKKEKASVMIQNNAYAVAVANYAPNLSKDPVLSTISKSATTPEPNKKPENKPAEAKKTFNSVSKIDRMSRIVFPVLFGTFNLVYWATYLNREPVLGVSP
Procedure, shortened: (§2)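 Competition binding against [3H]Ro15-1788 on cloned human α1/α2/α3/α5 β3γ2S receptors stably expressed in L(tk-) cells. Six to eight test concentrations spaced in half-log steps. Ki given as mean (SEM), n = 3-5, reported to two significant figures.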

[3] = target: T2, GABA-A receptor; alpha-5/beta-3/gamma-2 (Homo sapiens, UniProt P18507+P28472+P31644); assay: Inhibition of [3H]Ro-151788 binding to human GABA A receptor (alpha-5-beta-3-gamma-2) stably expressed in L(tk-) cells.; assay type: cell-based; procedure, shortened: as §2
T2 sequence (P18507 whole entry): T1 sequence (P18507 whole entry)
T2 sequence (P28472 whole entry): T1 sequence (P28472 whole entry)
T2 sequence (P31644 whole entry): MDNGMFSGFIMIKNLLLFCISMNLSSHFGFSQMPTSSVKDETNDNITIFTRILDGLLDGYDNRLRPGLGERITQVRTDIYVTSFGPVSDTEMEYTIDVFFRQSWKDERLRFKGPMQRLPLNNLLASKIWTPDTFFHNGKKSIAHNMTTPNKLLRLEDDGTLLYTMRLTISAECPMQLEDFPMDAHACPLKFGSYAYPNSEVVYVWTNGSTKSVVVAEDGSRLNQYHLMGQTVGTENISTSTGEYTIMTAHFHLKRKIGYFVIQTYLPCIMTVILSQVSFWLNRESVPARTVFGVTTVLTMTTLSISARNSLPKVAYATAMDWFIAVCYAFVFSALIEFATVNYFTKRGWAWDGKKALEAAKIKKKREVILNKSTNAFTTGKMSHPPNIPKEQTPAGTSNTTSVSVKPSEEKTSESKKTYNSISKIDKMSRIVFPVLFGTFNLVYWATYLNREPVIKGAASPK

[4] = target: T3, GABA-A receptor; alpha-1/beta-3/gamma-2 (Homo sapiens, UniProt P14867+P18507+P28472); assay: Inhibition of [3H]Ro-151788 binding to human GABA A receptor (alpha-1-beta-3-gamma-2) stably expressed in L(tk-) cells.; assay type: cell-based
T3 sequence (P14867 whole entry): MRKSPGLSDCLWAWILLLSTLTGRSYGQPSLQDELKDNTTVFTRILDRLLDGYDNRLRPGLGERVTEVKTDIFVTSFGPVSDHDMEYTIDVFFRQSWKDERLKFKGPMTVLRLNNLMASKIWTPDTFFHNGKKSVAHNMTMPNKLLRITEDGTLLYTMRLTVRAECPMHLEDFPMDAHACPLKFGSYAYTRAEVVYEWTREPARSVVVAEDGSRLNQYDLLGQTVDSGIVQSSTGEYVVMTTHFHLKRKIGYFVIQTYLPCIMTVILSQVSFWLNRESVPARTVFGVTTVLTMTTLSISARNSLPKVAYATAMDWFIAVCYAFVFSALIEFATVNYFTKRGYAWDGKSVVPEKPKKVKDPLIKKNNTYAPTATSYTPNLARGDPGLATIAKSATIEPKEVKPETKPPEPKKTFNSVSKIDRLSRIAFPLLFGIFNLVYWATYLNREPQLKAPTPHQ
T3 sequence (P18507 whole entry): T1 sequence (P18507 whole entry)
T3 sequence (P28472 whole entry): T1 sequence (P28472 whole entry)

[5] = target: T4, GABA-A receptor; alpha-3/beta-3/gamma-2 (Homo sapiens, UniProt P18507+P28472+P34903); assay: Binding affinity by displacement of [3H]Ro-151788 from recombinant human gamma-aminobutyric-acid A receptor alpha3,beta3,gamma2 stably expressed in L cells; assay type: cell-based; procedure, shortened: as §2
T4 sequence (P18507 whole entry): T1 sequence (P18507 whole entry)
T4 sequence (P28472 whole entry): T1 sequence (P28472 whole entry)
T4 sequence (P34903 whole entry): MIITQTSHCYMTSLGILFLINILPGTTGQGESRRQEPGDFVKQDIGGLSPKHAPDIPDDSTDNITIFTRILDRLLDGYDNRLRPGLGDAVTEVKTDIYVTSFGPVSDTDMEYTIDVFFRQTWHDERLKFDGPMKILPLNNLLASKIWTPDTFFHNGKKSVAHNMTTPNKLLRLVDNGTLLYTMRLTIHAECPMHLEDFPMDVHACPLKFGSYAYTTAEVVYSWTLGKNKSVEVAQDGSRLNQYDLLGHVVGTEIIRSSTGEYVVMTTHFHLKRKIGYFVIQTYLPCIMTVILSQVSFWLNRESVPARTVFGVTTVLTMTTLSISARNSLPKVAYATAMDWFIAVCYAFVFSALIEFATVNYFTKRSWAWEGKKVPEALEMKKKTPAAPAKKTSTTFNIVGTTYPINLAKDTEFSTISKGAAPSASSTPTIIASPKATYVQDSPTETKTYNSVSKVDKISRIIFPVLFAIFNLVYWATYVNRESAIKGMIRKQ

[6] = target: GABA-A receptor; alpha-2/beta-3/gamma-2 (Homo sapiens) (UniProt P18507+P28472+P47869); assay: Modulatory effect on coapplication with GABA at human Gamma-aminobutyric acid A receptor alpha-2-beta-3-gamma-2 expressed inXenopus oocytes; assay type: cell-based; conditions: Oocyte; procedure, shortened: as §1
[7] = target: GABA-A receptor; alpha-3/beta-3/gamma-2 (Homo sapiens) (UniProt P18507+P28472+P34903); assay: Modulatory effect on coapplication with GABA at human Gamma-aminobutyric acid A receptor alpha-3-beta-3-gamma-2 in Xenopus oocytes.; assay type: cell-based; conditions: Oocyte; procedure, shortened: as §1
[8] = target: T2, GABA-A receptor; alpha-5/beta-3/gamma-2; assay: Displacement of [3H]Ro-151788 from human GABA-A receptor alpha-5-beta-3-gamma-2 subunits expressed in L(tk-) cells; assay type: cell-based; procedure, shortened: as §2

Row | Compound | percent modulation of GABA EC20 response [1] | Ki [2] | Ki [3] | Ki [4] | Ki [5] | percent modulation of GABA EC20 response [6] | percent modulation of GABA EC20 response [7] | Ki [8]
1 | COC(=O)c1cc(-c2ccc(OC)cc2)c(-c2ccncc2)n(C)c1=O | 3% | 320 nM | 390 nM | 1020 nM | 79 nM | 8% | -25% | –
2 | COc1ccc(-c2cc(-c3nccs3)c(=O)n(C)c2-c2ccncc2)cc1 | 56% | 37 nM | – | 45 nM | 6.2 nM | 67% | 32% | > 1000 nM
3 | COc1ccc(-c2cc(-c3noc(C)n3)c(=O)n(C)c2-c2ccncc2)cc1 | 111% | 1100 nM | – | 260 nM | 320 nM | – | 81% | 1300 nM
4 | COc1ccc(-c2cc(-c3ccccc3)c(=O)n(C)c2-c2ccncc2)cc1 | 45% | 130 nM | > 1000 nM | 83 nM | 24 nM | – | 63% | –
5 | COc1ccc(-c2cc(-c3ccsc3)c(=O)n(C)c2-c2ccncc2)cc1 | – | 51 nM | 450 nM | 39 nM | 12 nM | – | 18% | –
6 | COC(=O)c1cc(-c2ccccc2)c(-c2ccccc2)n(C)c1=O | – | – | – | 520 nM | 270 nM | – | – | –
7 | COC(=O)c1cc(-c2ccc(OC)cc2)c(-c2ccccn2)n(C)c1=O | – | > 667 nM | > 667 nM | > 3000 nM | 510 nM | – | – | –
8 | COc1ccc(-c2cc(-c3noc(C4CC4)n3)c(=O)n(C)c2-c2ccncc2)cc1 | 120% | 240 nM | – | 310 nM | 60 nM | 142% | 150% | –
9 | COc1ccc(-c2cc(-c3nc(C)cs3)c(=O)n(C)c2-c2cccnc2)cc1 | 78% | 5 nM | > 667 nM | 12.8 nM | 3.8 nM | – | 77% | –
10 | Cc1csc(-c2cc(-c3ccc(F)cc3)c(-c3ccncc3)n(C)c2=O)n1 | 57% | 8 nM | 380 nM | 13 nM | 3.5 nM | – | 41% | –
11 | COc1ccc(-c2cc(-c3ncc(C)s3)c(=O)n(C)c2-c2ccncc2)cc1 | – | 380 nM | > 1000 nM | 330 nM | 250 nM | – | – | –
12 | COC(=O)c1cc(-c2ccccc2)c(-c2ccc(N(C)C)cc2)n(C)c1=O | – | 470 nM | > 667 nM | 630 nM | 270 nM | – | – | –
13 | COc1ccc(-c2cc(-c3nc(C)ns3)c(=O)n(C)c2-c2ccncc2)cc1 | 117% | 42 nM | > 667 nM | 90 nM | 25 nM | 97% | 138% | –
14 | COc1ccc(-c2cc(C#N)c(OC)nc2-c2ccc(N(C)C)cc2)cc1 | – | > 30000 nM | > 667 nM | > 30000 nM | > 30000 nM | – | – | –
15 | COc1ccc(-c2cc(-c3nc(C4CC4)cs3)c(=O)n(C)c2-c2ccncc2)cc1 | 29% | 24 nM | > 1000 nM | 31 nM | 12 nM | – | 35% | –
